One block for each molecule: values may come before it.
What was measured:
[1] = species on record: Cavia porcellus; test: Inhibition of LTE4 (8 nM) induced contraction of guinea pig tracheal spirals at a concentration of 0.5 uM; NS=not statistically significant; assay type: functional; conditions: Trachea
Procedure, shortened: (§1)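 Paired tracheal spirals at 37 °C in Krebs gassed with 95% O2/5% CO2 under 2 g tension, given repeated LTE4 challenges of 10 min. Compound or vehicle added 10 min before a third challenge. % inhibition = (2nd − 3rd response)/2nd × 100, corrected by subtracting the vehicle value. Paired t test, n ≥ 4.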

[2] = species on record: Cavia porcellus; test: Inhibition of LTE4 (8 nM) induced contraction of guinea pig tracheal spirals at a concentration of 3.3 uM; assay type: functional, Trachea; procedure, shortened: as §1
[3] = species on record: Cavia porcellus; test: Dissociation constant on guinea pig tracheal spirals utilizing LTE4 as agonist; conditions: Trachea
[4] = species on record: Cavia porcellus; test: Compound was evaluated for the displacement of [3H]LTD4 on guinea pig lung parenchymal membranes; parameters: species or system Lung parenchyma
Procedure, shortened: (§2)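 Membranes from perfused lungs of male Hartley guinea pigs (300-400 g) in PIPES pH 7.5 with 10 mM CaCl2, 10 mM MgCl2, 2 mM cysteine and 2 mM glycine. 1 nM 3H-LTD4 at 22 °C for 30 min; nonspecific binding with 2 uM LTD4. Filtration, then scintillation counting. IC50 by nonlinear least squares, Ki by Cheng-Prusoff; mean of two experiments in duplicate.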

[5] = species on record: Cavia porcellus; test: Inhibition of LTE4 (8 nM) induced contraction of guinea pig tracheal spirals at a concentration of 10 nM; assay type: functional, Trachea; procedure, shortened: as §1
[6] = Negative logarithm of the molar dissociation constant; assay type: ADME
Procedure, shortened: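 Paired guinea pig tracheal spirals at 37 °C in Krebs gassed with 95% O2/5% CO2, 2 g resting tension. Responses expressed relative to 30 uM carbachol. Antagonist or vehicle preincubated 30 min, then cumulative LTE4 concentration-response curves, one per tissue. EC50 by linear regression; KB = [antagonist]/(dose ratio − 1), per Furchgott.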

[7] = species on record: Cavia porcellus; test: Inhibition constant for the displacement of [3H]LTD4 on guinea pig lung parenchymal membranes; parameters: species or system Lung parenchyma; procedure, shortened: as §2
[8] = species on record: Cavia porcellus; test: Inhibition of LTE4 (8 nM) induced contraction of guinea pig tracheal spirals at a concentration of 1 uM; assay type: functional, Trachea; procedure, shortened: as §1
[9] = species on record: Cavia porcellus; test: Inhibition of LTE4 (8 nM) induced contraction of guinea pig tracheal spirals at a concentration of 1 nM; assay type: functional, Trachea; procedure, shortened: as §1
[10] = test system: Cavia porcellus; test: Protection of conscious guinea pig lung function was determined by comparison of time required for the challenged animals to exhibit labored abdominal breathing after oral dose of 30 uM/kg; assay type: functional
Procedure, shortened: (§3)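 Conscious guinea pigs pretreated with indomethacin (10 mg/kg ip) and propranolol (5 mg/kg ip). Compound in PEG400 (<10% v/v)/PBS given orally 180 min before a challenge of up to 5 min with aerosolized 60 uM LTD4. Time to abdominal dyspnea scored blind. % protection is taken against vehicle controls; no end point by 300 s counts as 100%. Unpaired t test.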

[11] = species on record: Cavia porcellus; test: Inhibition of LTE4 (8 nM) induced contraction of guinea pig tracheal spirals at a concentration of 0.1 uM; assay type: functional, Trachea; procedure, shortened: as §1
[12] = test system: Cavia porcellus; test: Protection of conscious guinea pig lung function was determined by comparison of time required for the challenged animals to exhibit labored abdominal breathing after oral dose of 10 uM/kg; assay type: functional; procedure, shortened: as §3
[13] = species on record: Cavia porcellus; test: Inhibition of LTE4 (8 nM) induced contraction of guinea pig tracheal spirals at a concentration of 0.33 uM; assay type: functional, Trachea; procedure, shortened: as §1
[14] = species on record: Cavia porcellus; test: Inhibition of LTE4 (8 nM) induced contraction of guinea pig tracheal spirals at a concentration of 3.3 uM; NS=not statistically significant; assay type: functional; conditions: Trachea; procedure, shortened: as §1
[15] = species on record: Cavia porcellus; test: Inhibition of LTE4 (8 nM) induced contraction of guinea pig tracheal spirals at a concentration of 100 nM; assay type: functional, Trachea; procedure, shortened: as §1
[16] = test system: Cavia porcellus; test: Protection of conscious guinea pig lung function was determined by comparison of time required for the challenged animals to exhibit labored abdominal breathing after oral dose of 3 uM/kg; assay type: functional; procedure, shortened: as §3
[17] = species on record: Cavia porcellus; test: Inhibition of LTE4 (8 nM) induced contraction of guinea pig tracheal spirals at a concentration of 10 uM; assay type: functional, Trachea; procedure, shortened: as §1
[18] = test system: Cavia porcellus; test: Protection of conscious guinea pig lung function was determined by comparison of time required for the challenged animals to exhibit labored abdominal breathing after oral dose of 0.3 uM/kg; assay type: functional; procedure, shortened: as §3

SMILES: CCCCOC(=O)Nc1ccc2c(C)c(C)n(Cc3ccc(C(=O)O)cc3OC)c2c1
NS [1]: not statistically significant | Inhibition [2]: 81%

SMILES: CCCC(=O)c1cn(Cc2ccc(C(=O)O)cc2OC)c2cc(NC(=O)CC3CCCC3)ccc12
Inhibition [11]: 96%

SMILES: COc1cc(C(=O)O)ccc1Cn1cc(C)c2ccc(NC(=O)CC3CCCC3)cc21
Inhibition [11]: 59%

SMILES: COc1cc(C(=O)O)ccc1Cn1cc(C(C)=O)c2ccc(NC(=O)OC3CCCC3)cc21
Inhibition [11]: 83%

SMILES: COc1cc(C(=O)O)ccc1Cn1cc(C)c2ccc(C(=O)NCC3CCCC3)cc21
NS [14]: not statistically significant

SMILES: COc1cc(C(=O)NS(=O)(=O)c2ccccc2)ccc1Cn1cc(C(C)=O)c2ccc(NC(=O)OC3CCCC3)cc21
Kb [3]: 0.123 nM

SMILES: COc1cc(C(=O)NS(=O)(=O)c2ccccc2C)ccc1Cn1ccc2ccc(OCCC3CCCC3)cc21
Inhibition [15]: 21%

SMILES: COc1cc(C(=O)NS(=O)(=O)c2ccccc2C)ccc1Cn1cc(CCC(=O)N2CCCC2)c2ccc(C(=O)NCC3CCCC3)cc21
Protection [16]: 49%

SMILES: COc1cc(C(=O)O)ccc1Cn1ccc2ccc(OCCC3CCCC3)cc21
Inhibition [17]: 75%

SMILES: CCCCOC(=O)Nc1ccc2c(Br)c(Br)n(Cc3ccc(C(=O)O)cc3OC)c2c1
NS [14]: not statistically significant

SMILES: COc1cc(C(=O)O)ccc1Cn1ccc2ccc(C(=O)OCC3CCCC3)cc21
Inhibition [2]: 10% | Inhibition [17]: 74%

SMILES: COc1cc(C(=O)O)ccc1Cn1ccc2ccc(C(=O)NCC3CCCC3)cc21
Inhibition [2]: 45%

Second part, led by results:

Kb [3]: 4.28 nM | Ki [4]: 3.21 nM
SMILES: COc1cc(C(=O)NS(=O)(=O)c2ccccc2C)ccc1Cc1cn(C)c2ccc(C(=O)NCC3CCCC3)cc12
Inhibition [5]: 36%

pKB [6]: 9.69
SMILES: COc1cc(C(=O)NS(=O)(=O)c2ccccc2)ccc1Cc1cn(C)c2ccc(NC(=O)OC3CCCC3)cc12

Ki [7]: 422 nM
SMILES: COc1cc(C(=O)O)ccc1Cc1cn(C)c2ccc(C(=O)NCC3CCCC3)cc12
Inhibition [8]: 33%

Kb [3]: 0.399 nM | Ki [7]: 1.53 nM
SMILES: CNC(=O)CCc1cn(Cc2ccc(C(=O)NS(=O)(=O)c3ccccc3C)cc2OC)c2cc(C(=O)NCC3CCCC3)ccc12
Inhibition [9]: 57% | Protection [10]: 44%

Kb [3]: 0.0731 nM
SMILES: COc1cc(C(=O)NS(=O)(=O)c2ccccc2)ccc1Cn1cc(CCC(=O)O)c2ccc(NC(=O)CC3CCCC3)cc21
Protection [12]: 35%

Kb [3]: 92.7 nM
SMILES: CCCCOC(=O)Nc1ccc2c(Cl)cn(Cc3ccc(C(=O)O)cc3OC)c2c1
Inhibition [13]: 52%

Kb [3]: 15.7 nM
SMILES: COc1cc(C(=O)O)ccc1Cn1ccc2ccc(NC(=O)OC3CCCC3)cc21
Inhibition [11]: 61%

pKB [6]: 8.44
SMILES: CCCn1cc(Cc2ccc(C(=O)NS(=O)(=O)c3ccccc3)cc2OC)c2cc(NC(=O)OC3CCCC3)ccc21

pKB [6]: 7.32
SMILES: COc1cc(C(=O)O)ccc1Cc1c[nH]c2ccc(NC(=O)OC3CCCC3)cc12

Ki [4]: 0.43 nM
SMILES: CCN(CC)C(=O)CCn1cc(Cc2ccc(C(=O)NS(=O)(=O)c3ccccc3C)cc2OC)c2cc(C(=O)NCC3CCCC3)ccc21

Kb [3]: 12.1 nM
SMILES: COc1cc(C(=O)NS(=O)(=O)c2ccccc2C)ccc1Cc1cn(C(C)C(=O)N(C)C)c2ccc(C(=O)NCC3CCCC3)cc12 (stereo unspecified)

Kb [3]: 0.245 nM | Ki [4]: 0.3 nM
SMILES: COc1cc(C(=O)NS(=O)(=O)c2ccccc2C)ccc1Cc1cn(C)c2ccc(NC(=O)CC3CCCC3)cc12

Kb [3]: 4.45 nM
SMILES: COc1cc(C(=O)NS(=O)(=O)c2ccccc2C)ccc1Cn1cc(CCC(=O)N2CCC(C)(C)CC2)c2ccc(C(=O)NCC3CCCC3)cc21

Kb [3]: 0.456 nM
SMILES: COc1cc(C(=O)NS(=O)(=O)c2ccccc2C)ccc1Cn1cc(C)c2ccc(NC(=O)CC3CCCC3)cc21
Protection [18]: 54%

Kb [3]: 0.273 nM
SMILES: COC(=O)CCc1cn(Cc2ccc(C(=O)NS(=O)(=O)c3ccccc3)cc2OC)c2cc(NC(=O)CC3CCCC3)ccc12
Protection [12]: 63%
